Measurements reported in ChEMBL document CHEMBL2380254, “Optimization of tocotrienols as antiproliferative and antimigratory leads” (Eur J Med Chem, 2013).

Columns and labels:
Type in all cases: functional
DU-145 = assay: Growth inhibition of human DU145 cells after 48 hrs by sulforhodamine B assay; details: DU-145, 48 h
Outline: (§1)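 NCI-60 screen: cells in RPMI 1640 with 5% FBS and 2 mM glutamine, 5000–40,000 cells/well, preincubated 24 h. Five concentrations (10-fold dilutions; 100 to 0.001 µM) applied for 48 h at 37 °C. TCA fixation, SRB stain, absorbance at 515 nm. Time-zero plates included; GI50 where 100×(T−T0)/(C−T0)=50.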

BT-549 [1] = assay: Growth inhibition of human BT549 cells assessed as cell growth at 10 uM after 48 hrs by sulforhodamine B assay; details: BT-549, 48 h, read-out: Activity
Outline: (§2)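 NCI-60 single-dose screen at 10 µM: cells in RPMI 1640 with 5% FBS, preincubated 24 h, then exposed 48 h at 37 °C. TCA fixation (16% final for suspension cells), SRB staining, absorbance 515 nm. Percent growth relative to time-zero and untreated control plates; negative values indicate cell kill.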

NCI-H322M [2] = assay: Growth inhibition of human NCI-H322M cells assessed as cell growth at 10 uM after 48 hrs by sulforhodamine B assay; details: read-out: Activity
Outline: (§3)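 Single-dose NCI-60 screen: adherent cells in RPMI 1640 with 5% FBS were exposed to 10 µM for 48 h at 37 °C after a 24 h preincubation. They were fixed in situ with cold TCA (10% final), stained with 0.4% SRB in 1% acetic acid, solubilized in 10 mM Tris base, and read at 515 nm. Percent growth was taken relative to time-zero and control plates.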

[3] = Growth inhibition of human Hs 578T cells assessed as cell growth at 10 uM after 48 hrs by sulforhodamine B assay; details: read-out: Activity; outline: as §2
MDA-MB-435 = assay: Growth inhibition of human MDA-MB-435 cells after 48 hrs by sulforhodamine B assay; details: MDA-MB-435, 48 h
Outline: (§4)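 NCI-60 panel cells grown in RPMI 1640 with 5% FBS and 2 mM L-glutamine, seeded at 5000–40,000 cells/well and preincubated 24 h. Five 10-fold dilutions (0.001–100 µM) from DMSO stocks were added for 48 h at 37 °C. Adherent cells were fixed with cold TCA (10% final) for 60 min at 4 °C, stained with 0.4% SRB, and read at 515 nm. GI50 was set where 100×(T−T0)/(C−T0)=50.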

A549 [4] = assay: Growth inhibition of human A549/ATCC cells assessed as cell growth at 10 uM after 48 hrs by sulforhodamine B assay; details: A549, 48 h, read-out: Activity; outline: as §2
MCF7 = assay: Growth inhibition of human MCF7 cells assessed as cell growth at 10 uM after 48 hrs by sulforhodamine B assay; details: MCF7, 48 h, read-out: Activity; outline: as §3
HL-60(TB) = assay: Growth inhibition of human HL-60(TB) cells after 48 hrs by sulforhodamine B assay; details: HL-60, 48 h
Outline: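 HL-60(TB) cells (suspension) grown in RPMI 1640 with 5% FBS and 2 mM L-glutamine. They were plated and preincubated for 24 h, with T0 plates fixed at that point. Drug was given at five 10-fold dilutions for 48 h at 37 °C. Settled cells were fixed with TCA (16% final), stained with 0.4% SRB in 1% acetic acid and read at 515 nm. GI50 was taken where 100×(T−T0)/(C−T0)=50.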

NCI-H460 = assay: Growth inhibition of human NCI-H460 cells after 48 hrs by sulforhodamine B assay; details: NCI-H460, 48 h; outline: as §4
SK-OV-3 = assay: Growth inhibition of human SKOV3 cells assessed as cell growth at 10 uM after 48 hrs by sulforhodamine B assay; details: SK-OV-3, 48 h, read-out: Activity
Outline: (§5)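 Single-dose NCI-60 test at 10 µM. Cells were grown in RPMI 1640 with 5% FBS and 2 mM L-glutamine, preincubated 24 h, with T0 plates TCA-fixed. Exposure was 48 h at 37 °C, 5% CO2. Cells were fixed with cold TCA (final 10%, 4 °C, 60 min), stained with SRB and read at 515 nm. Percent growth was taken relative to T0 and untreated control; negative values denote cell kill.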

OVCAR-3 = assay: Growth inhibition of human OVCAR3 cells assessed as cell growth at 10 uM after 48 hrs by sulforhodamine B assay; details: OVCAR-3, 48 h, read-out: Activity; outline: as §3
K562 = assay: Growth inhibition of human K562 cells assessed as cell growth at 10 uM after 48 hrs by sulforhodamine B assay; details: K562, 48 h, read-out: Activity; outline: as §2
[5] = Growth inhibition of human HCC2998 cells after 48 hrs by sulforhodamine B assay; details: HCC 2998, 48 h; outline: as §1
HCT-15 = assay: Growth inhibition of human HCT15 cells after 48 hrs by sulforhodamine B assay; details: HCT-15, 48 h; outline: as §1
OVCAR-4 = assay: Growth inhibition of human OVCAR4 cells after 48 hrs by sulforhodamine B assay; details: OVCAR-4, 48 h; outline: as §4
[6] = Growth inhibition of human EKVX cells assessed as cell growth at 10 uM after 48 hrs by sulforhodamine B assay; details: read-out: Activity; outline: as §2
NCI-H322M [7] = assay: Growth inhibition of human NCI-H322M cells after 48 hrs by sulforhodamine B assay; outline: as §4
HT-29 = assay: Growth inhibition of human HT-29 cells assessed as cell growth at 10 uM after 48 hrs by sulforhodamine B assay; details: HT-29, 48 h, read-out: Activity; outline: as §2
[8] = Growth inhibition of human NCI-ADR-RES cells assessed as cell growth at 10 uM after 48 hrs by sulforhodamine B assay; details: read-out: Activity; outline: as §3
M14 = assay: Growth inhibition of human M14 cells after 48 hrs by sulforhodamine B assay; details: M14, 48 h; outline: as §1
UACC-62 = assay: Growth inhibition of human UACC62 cells after 48 hrs by sulforhodamine B assay; details: UACC-62, 48 h
Outline: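 NCI-60 five-dose screen. Cells were grown in RPMI 1640 with 5% FBS and 2 mM L-glutamine, plated at 5000–40,000 cells/well and incubated 24 h before dosing, with T0 plates TCA-fixed. DMSO stocks were diluted to doses of […] and exposed 48 h at 37 °C, 5% CO2. Cells were fixed with cold TCA (final 10%, 60 min, 4 °C), stained with 0.4% SRB in 1% acetic acid for 10 min, solubilized in 10 mM trizma base and read at 515 nm. GI50 is where 100×(T−T0)/(C−T0)=50.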

A549 [9] = assay: Growth inhibition of human A549/ATCC cells after 48 hrs by sulforhodamine B assay; details: A549, 48 h; outline: as §1
CCRF-CEM = assay: Growth inhibition of human CCRF-CEM cells assessed as cell growth at 10 uM after 48 hrs by sulforhodamine B assay; details: read-out: Activity; outline: as §2
SN12C = assay: Growth inhibition of human SN12C cells assessed as cell growth at 10 uM after 48 hrs by sulforhodamine B assay; details: read-out: Activity; outline: as §5
IGROV-1 = assay: Growth inhibition of human IGROV1 cells after 48 hrs by sulforhodamine B assay; details: IGROV-1, 48 h; outline: as §1
BT-549 [10] = assay: Growth inhibition of human BT549 cells after 48 hrs by sulforhodamine B assay; details: BT-549, 48 h; outline: as §1

| SMILES | GI50 (DU-145) [µM] | growth at 10 µM (BT-549 [1]) [%] | growth at 10 µM (NCI-H322M [2]) [%] | growth at 10 µM [3] [%] | GI50 (MDA-MB-435) [µM] | growth at 10 µM (A549 [4]) [%] | growth at 10 µM (MCF7) [%] | GI50 (HL-60(TB)) [µM] | GI50 (NCI-H460) [µM] | growth at 10 µM (SK-OV-3) [%] | growth at 10 µM (OVCAR-3) [%] | growth at 10 µM (K562) [%] | GI50 [5] [µM] | GI50 (HCT-15) [µM] | GI50 (OVCAR-4) [µM] | growth at 10 µM [6] [%] | GI50 (NCI-H322M [7]) [µM] | growth at 10 µM (HT-29) [%] | growth at 10 µM [8] [%] | GI50 (M14) [µM] | also measured |
| --- | --- | --- | --- | --- | --- | --- | --- | --- | --- | --- | --- | --- | --- | --- | --- | --- | --- | --- | --- | --- | --- |
| CC(C)=CCC/C(C)=C/CC/C(C)=C/CC[C@]1(C)CCc2c3c(cc(C)c2O1)OCN(CCCCCO)C3 | 6.28 | 110 | 16.8 | 36.6 | 5.8 | 36.1 | -63.6 | 6.26 | 5.18 | 96.9 | 54.6 | -35 | 2.53 | 6.24 | 5.68 | 90.5 | 6.35 | -34.9 | 43.1 | 6.63 | GI50 (UACC-62): 5.87 µM; GI50 (A549 [9]): 6.19 µM; growth at 10 µM (CCRF-CEM): 38.4%; growth at 10 µM (SN12C): 67.4%; GI50 (IGROV-1): 6.18 µM; GI50 (BT-549 [10]): 7.34 µM |
| CC(C)=CCC/C(C)=C/CC/C(C)=C/CC[C@]1(C)CCc2c3c(cc(C)c2O1)OCN(CCc1ccc(O)cc1)C3 | 5.75 | 105 | 29.7 | -6.12 | 4.54 | 76.6 | -86.3 | 3.34 | 1.12 | 69.1 | 36.4 | 3.51 | 1.71 | 5.87 | 5.36 | 90.7 | 6.2 | 18.6 | 37.5 | 6.66 | GI50 (UACC-62): 6.01 µM; GI50 (A549 [9]): 6.09 µM; growth at 10 µM (CCRF-CEM): 2.75%; growth at 10 µM (SN12C): 65.6%; GI50 (IGROV-1): 4.34 µM; GI50 (BT-549 [10]): 7.06 µM |
| CC(C)=CCC/C(C)=C/CC/C(C)=C/CC[C@]1(C)CCc2c3c(cc(C)c2O1)OCN(CCCO)C3 | 1.9 | 92 | -62.1 | -11.8 | 1.65 | -35.9 | -94.2 | 2.19 | 1.93 | 88.3 | -38.4 | -33.4 | 1.74 | 1.97 | 1.64 | 82.7 | 1.87 | -76.7 | -26.4 | 1.92 | GI50 (UACC-62): 1.81 µM; GI50 (A549 [9]): 1.89 µM; growth at 10 µM (CCRF-CEM): 28.6%; growth at 10 µM (SN12C): 11.7%; GI50 (IGROV-1): 1.81 µM; GI50 (BT-549 [10]): 2 µM |
